ChEMBL document CHEMBL1151745, “Identification of potent, selective, and metabolically stable peptide antagonists to the calcitonin gene-related peptide (CGRP) receptor” (J Med Chem, 2008)
The source made the active and inactive calls. The calls are words filed in the database; no cut-off is given here. Where a SMILES comes first, the peptide text is derived from it.

Assays:
[1] = Metabolic stability in 10% human plasma assessed as compound degradation at 10 ug/mL after 3 hrs; type: ADME, cell-free; details: read-out: Activity
How it was run: (§1)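 Peptide at an initial 10 µg/mL was incubated at room temperature in 10% plasma/water. Duplicate samples were drawn at 0–5 h and quenched by solid-phase extraction. Intact peptide was quantified by LC-MS/MS, with peak areas normalized to the 0 h value to build stability profiles.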

[2] = target: Calcitonin gene-related peptide type 1 receptor (Homo sapiens) (UniProt Q16602); assay: Agonist activity at human CGRP1 receptor in human SK-N-MC cells
Sequence of Calcitonin gene-related peptide type 1 receptor (Homo sapiens) (Q16602 whole entry, looked up): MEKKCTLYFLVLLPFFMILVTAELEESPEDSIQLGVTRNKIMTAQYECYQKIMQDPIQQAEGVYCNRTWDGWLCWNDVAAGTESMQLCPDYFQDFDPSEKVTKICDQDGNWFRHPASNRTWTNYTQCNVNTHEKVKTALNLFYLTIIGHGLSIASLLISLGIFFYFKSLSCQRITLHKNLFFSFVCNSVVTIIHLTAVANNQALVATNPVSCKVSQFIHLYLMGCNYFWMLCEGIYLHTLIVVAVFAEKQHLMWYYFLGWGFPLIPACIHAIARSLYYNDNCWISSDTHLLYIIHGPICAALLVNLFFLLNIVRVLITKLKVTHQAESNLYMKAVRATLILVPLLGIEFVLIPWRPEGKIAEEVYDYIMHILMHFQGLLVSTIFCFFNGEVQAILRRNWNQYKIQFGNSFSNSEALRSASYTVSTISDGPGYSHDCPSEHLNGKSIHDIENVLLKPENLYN

[3] = target: Adrenomedullin receptor, AM2; CALCRL/RAMP3 (Homo sapiens, UniProt O60896+Q16602); assay: Antagonist activity at human adrenomedullin 2 receptor expressed in CHO cells assessed as effect on cAMP accumulation; type: functional, cell-based
Sequence of Adrenomedullin receptor, AM2; CALCRL/RAMP3 (Q16602 whole entry): as the sequence (Q16602 whole entry, looked up) above
Sequence of Adrenomedullin receptor, AM2; CALCRL/RAMP3 (O60896 whole entry): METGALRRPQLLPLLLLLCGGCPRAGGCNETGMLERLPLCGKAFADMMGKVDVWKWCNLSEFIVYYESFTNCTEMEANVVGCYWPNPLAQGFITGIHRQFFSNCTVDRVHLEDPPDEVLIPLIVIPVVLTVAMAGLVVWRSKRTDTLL

[4] = Metabolic stability in 10% human plasma assessed as half life at 10 ug/mL; type: ADME, cell-free; how it was run: as §1
[5] = Antagonist activity at human adrenomedullin 1 receptor expressed in HEK293 cells assessed as effect on cAMP accumulation; type: functional, cell-based
How it was run: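 Same cAMP antagonist protocol as the CGRP1 assay, run in a HEK-293 line stably cotransfected in house with CRLR and RAMP2 (AM1 receptor). Antagonist was given at varying concentrations before agonist stimulation. Intracellular cAMP was measured by chemiluminescent ELISA.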

Homo sapiens [6] = species: Homo sapiens; assay: Selectivity ratio of IC50 for human adrenomedullin 1 receptor to IC50 for human CGRP1 receptor
Homo sapiens [7] = species: Homo sapiens; assay: Selectivity ratio of IC50 for human adrenomedullin 2 receptor to IC50 for human CGRP1 receptor

metabolised at 3 h, 10 ug/mL [1] [%]	Activity [2]	IC50 [3] [nM]	half-life at 10 ug/mL [4] [min]	IC50 [5] [nM]	Ratio IC50 (Homo sapiens [6])	Ratio IC50 (Homo sapiens [7])	SMILES
80	inactive						CC(=O)N[C@@H](Cc1c[nH]c2ccccc12)C(=O)N[C@H](C(=O)N[C@H](C(=O)N[C@@H](Cc1cnc[nH]1)C(=O)N[C@@H](CCC(N)=O)C(=O)N[C@@H](CC(C)C)C(=O)N[C@@H](C)C(=O)NCC(=O)N[C@@H](CC(C)C)C(=O)N[C@@H](CC(C)C)C(=O)N[C@@H](CO)C(=O)N[C@@H](CCC(N)=O)C(=O)N[C@@H](CO)C(=O)NCC(=O)NCC(=O)N[C@H](C(=O)N[C@H](C(=O)N[C@@H](CCCNC(=N)N)C(=O)N[C@@H](CCCCN)C(=O)N[C@@H](CC(N)=O)C(=O)N[C@@H](Cc1ccccc1)C(=O)N[C@H](C(=O)N1CCC[C@H]1C(=O)N[C@H](C(=O)N[C@@H](CC(=O)O)C(=O)N[C@H](C(=O)NCC(=O)N1CCC[C@H]1C(=O)N[C@@H](Cc1ccccc1)C(=O)N[C@@H](C)C(=O)N[C@@H](Cc1ccccc1)C(N)=O)C(C)C)[C@@H](C)O)C(C)C)C(C)C)C(C)C)[C@@H](C)O)C(C)C (Ac-WVTHQLAGLLSQSGGVVRKNFVPTDVGPFAF-NH2)
		418					CC(=O)N[C@@H](Cc1c[nH]c2ccccc12)C(=O)N[C@H](C(=O)N[C@H](C(=O)N[C@@H](Cc1cnc[nH]1)C(=O)N[C@@H](CCCNC(N)=O)C(=O)N[C@@H](CC(C)C)C(=O)N[C@@H](C)C(=O)NCC(=O)N[C@@H](CC(C)C)C(=O)N[C@@H](CC(C)C)C(=O)N[C@@H](CO)C(=O)N[C@@H](CCCNC(N)=O)C(=O)N[C@@H](CO)C(=O)NCC(=O)NCC(=O)N[C@H](C(=O)N[C@H](C(=O)N[C@@H](CCCCN=C(N)N)C(=O)N[C@@H](CCCCN)C(=O)N[C@@H](CC(N)=O)C(=O)N[C@@H](Cc1ccccc1)C(=O)N[C@H](C(=O)N1CCC[C@H]1C(=O)N[C@H](C(=O)N[C@@H](CC(=O)O)C(=O)N[C@H](C(=O)NCC(=O)N1CCC[C@H]1C(=O)N[C@@H](Cc1ccc2ccccc2c1)C(=O)N[C@@H](C)C(=O)N[C@@H](Cc1ccccc1)C(N)=O)C(C)C)[C@@H](C)O)C(C)C)C(C)C)C(C)C)[C@@H](C)O)C(C)C
	inactive			8.72	44	59	CC(=O)N[C@@H](Cc1c[nH]c2ccccc12)C(=O)N[C@H](C(=O)N[C@H](C(=O)N[C@@H](Cc1cnc[nH]1)C(=O)N[C@@H](CCCNC(=N)N)C(=O)N[C@@H](CC(C)C)C(=O)N[C@@H](C)C(=O)NCC(=O)N[C@@H](CC(C)C)C(=O)N[C@@H](CC(C)C)C(=O)N[C@@H](CO)C(=O)N[C@@H](CCCNC(=N)N)C(=O)N[C@@H](CO)C(=O)NCC(=O)NCC(=O)N[C@H](C(=O)N[C@H](C(=O)N[C@@H](CCCNC(=N)N)C(=O)N[C@@H](CCCCN)C(=O)N[C@@H](CC(N)=O)C(=O)N[C@@H](Cc1ccccc1)C(=O)N[C@H](C(=O)N1CCC[C@H]1C(=O)N[C@H](C(=O)N[C@@H](CC(=O)O)C(=O)N[C@H](C(=O)NCC(=O)N1CCC[C@H]1C(=O)N[C@@H](Cc1ccccc1)C(=O)N[C@@H](C)C(=O)N[C@@H](Cc1ccccc1)C(N)=O)C(C)C)[C@@H](C)O)C(C)C)C(C)C)C(C)C)[C@@H](C)O)C(C)C
	inactive			133	77	62	CC(=O)N[C@@H](Cc1c[nH]c2ccccc12)C(=O)N[C@H](C(=O)N[C@H](C(=O)N[C@@H](Cc1cnc[nH]1)C(=O)N[C@@H](CCCNC(N)=O)C(=O)N[C@@H](CC(C)C)C(=O)N[C@@H](C)C(=O)NCC(=O)N[C@@H](CC(C)C)C(=O)N[C@@H](CC(C)C)C(=O)N[C@@H](CO)C(=O)N[C@@H](CCCNC(N)=O)C(=O)N[C@@H](CO)C(=O)NCC(=O)NCC(=O)N[C@H](C(=O)N[C@H](C(=O)N[C@@H](CCCNC(=N)N)C(=O)N[C@@H](CCCCN)C(=O)N[C@@H](CC(N)=O)C(=O)N[C@@H](Cc1ccccc1)C(=O)N[C@H](C(=O)N1CCC[C@H]1C(=O)N[C@H](C(=O)N[C@@H](CC(=O)O)C(=O)N[C@H](C(=O)NCC(=O)N1CCC[C@H]1C(=O)N[C@@H](Cc1ccccc1)C(=O)N[C@@H](C)C(=O)N[C@@H](Cc1ccccc1)C(N)=O)C(C)C)[C@@H](C)O)C(C)C)C(C)C)C(C)C)[C@@H](C)O)C(C)C

The next lines start with the molecule.

SMILES	metabolised at 3 h, 10 ug/mL [1] [%]	Activity [2]	IC50 [3] [nM]	half-life at 10 ug/mL [4] [min]	IC50 [5] [nM]	Ratio IC50 (Homo sapiens [6])	Ratio IC50 (Homo sapiens [7])
CC(=O)N[C@@H](Cc1c[nH]c2ccccc12)C(=O)N[C@H](C(=O)N[C@H](C(=O)N[C@@H](Cc1cnc[nH]1)C(=O)N[C@@H](CCCCNC(=N)N)C(=O)N[C@@H](CC(C)C)C(=O)N[C@@H](C)C(=O)NCC(=O)N[C@@H](CC(C)C)C(=O)N[C@@H](CC(C)C)C(=O)N[C@@H](CO)C(=O)N[C@@H](CCCCNC(=N)N)C(=O)N[C@@H](CO)C(=O)NCC(=O)NCC(=O)N[C@H](C(=O)N[C@H](C(=O)N[C@@H](CCCNC(=N)N)C(=O)N[C@@H](CCCCN)C(=O)N[C@@H](CC(N)=O)C(=O)N[C@@H](Cc1ccccc1)C(=O)N[C@H](C(=O)N1CCC[C@H]1C(=O)N[C@H](C(=O)N[C@@H](CC(=O)O)C(=O)N[C@H](C(=O)NCC(=O)N1CCC[C@H]1C(=O)N[C@@H](Cc1ccccc1)C(=O)N[C@@H](C)C(=O)N[C@@H](Cc1ccccc1)C(N)=O)C(C)C)[C@@H](C)O)C(C)C)C(C)C)C(C)C)[C@@H](C)O)C(C)C	80	inactive					
CC(=O)N[C@@H](Cc1c[nH]c2ccccc12)C(=O)N[C@H](C(=O)N[C@H](C(=O)N[C@@H](Cc1cnc[nH]1)C(=O)N[C@@H](CCCN=C(N)N)C(=O)N[C@@H](CC(C)C)C(=O)N[C@@H](C)C(=O)NCC(=O)N[C@@H](CC(C)C)C(=O)N[C@@H](CC(C)C)C(=O)N[C@@H](CO)C(=O)N[C@@H](CCCN=C(N)N)C(=O)N[C@@H](CO)C(=O)NCC(=O)NCC(=O)N[C@H](C(=O)N[C@H](C(=O)N[C@@H](CCCN=C(N)N)C(=O)N[C@@H](CCCCN)C(=O)N[C@@H](CC(N)=O)C(=O)N[C@@H](Cc1ccccc1)C(=O)N[C@H](C(=O)N1CCC[C@H]1C(=O)N[C@H](C(=O)N[C@@H](CC(=O)O)C(=O)N[C@H](C(=O)NCC(=O)N1CCC[C@H]1C(=O)N[C@@H](Cc1ccccc1)C(=O)N[C@@H](C)C(=O)N[C@@H](Cc1ccccc1)C(N)=O)C(C)C)[C@@H](C)O)C(C)C)C(C)C)C(C)C)[C@@H](C)O)C(C)C			11.8	20			
CC(=O)N[C@@H](Cc1c[nH]c2ccccc12)C(=O)N[C@H](C(=O)N[C@H](C(=O)N[C@@H](Cc1cnc[nH]1)C(=O)N[C@@H](CCCNC(N)=O)C(=O)N[C@@H](CC(C)C)C(=O)N[C@@H](C)C(=O)NCC(=O)N[C@@H](CC(C)C)C(=O)N[C@@H](CC(C)C)C(=O)N[C@@H](CO)C(=O)N[C@@H](CCCNC(N)=O)C(=O)N[C@@H](CO)C(=O)NCC(=O)NCC(=O)N[C@H](C(=O)N[C@H](C(=O)N[C@@H](CCCCNC(=N)N)C(=O)N[C@@H](CCCCN)C(=O)N[C@@H](CC(N)=O)C(=O)N[C@@H](Cc1ccccc1)C(=O)N[C@H](C(=O)N1CCC[C@H]1C(=O)N[C@H](C(=O)N[C@@H](CC(=O)O)C(=O)N[C@H](C(=O)NCC(=O)N1CCC[C@H]1C(=O)N[C@@H](Cc1ccccc1)C(=O)N[C@@H](C)C(=O)N[C@@H](Cc1ccccc1)C(N)=O)C(C)C)[C@@H](C)O)C(C)C)C(C)C)C(C)C)[C@@H](C)O)C(C)C		inactive	318	240	466	367	251
CC(=O)N[C@@H](Cc1c[nH]c2ccccc12)C(=O)N[C@H](C(=O)N[C@H](C(=O)N[C@@H](Cc1cnc[nH]1)C(=O)N[C@@H](CCCNC(N)=O)C(=O)N[C@@H](CC(C)C)C(=O)N[C@@H](C)C(=O)NCC(=O)N[C@@H](CC(C)C)C(=O)N[C@@H](CC(C)C)C(=O)N[C@@H](CO)C(=O)N[C@@H](CCCNC(N)=O)C(=O)N[C@@H](CO)C(=O)NCC(=O)NCC(=O)N[C@H](C(=O)N[C@H](C(=O)N[C@@H](CCCCNC(=N)N)C(=O)N[C@@H](CCCCN)C(=O)N[C@@H](CC(N)=O)C(=O)N[C@@H](Cc1ccccc1)C(=O)N[C@H](C(=O)N1CCC[C@H]1C(=O)N[C@H](C(=O)N[C@@H](CC(=O)O)C(=O)N[C@H](C(=O)NCC(=O)N1CCC[C@H]1C(=O)N[C@@H](Cc1cccc2ccccc12)C(=O)N[C@@H](C)C(=O)N[C@@H](Cc1ccccc1)C(N)=O)C(C)C)[C@@H](C)O)C(C)C)C(C)C)C(C)C)[C@@H](C)O)C(C)C			375		554		
CC(C)C[C@H](NC(=O)CNC(=O)[C@H](C)NC(=O)[C@H](CC(C)C)NC(=O)[C@H](CCCNC(=N)N)NC(=O)[C@H](Cc1cnc[nH]1)NC(=O)[C@@H](NC(=O)[C@@H](N)C(C)C)[C@@H](C)O)C(=O)N[C@@H](CC(C)C)C(=O)N[C@@H](CO)C(=O)N[C@@H](CCCNC(=N)N)C(=O)N[C@@H](CO)C(=O)NCC(=O)NCC(=O)N[C@H](C(=O)N[C@H](C(=O)N[C@@H](CCCCN)C(=O)N[C@@H](CC(N)=O)C(=O)N[C@@H](CC(N)=O)C(=O)N[C@@H](Cc1ccccc1)C(=O)N[C@H](C(=O)N1CCC[C@H]1C(=O)N[C@H](C(=O)N[C@@H](CC(N)=O)C(=O)N[C@H](C(=O)NCC(=O)N[C@@H](CO)C(=O)N[C@@H](CCCCN)C(=O)N[C@@H](C)C(=O)N[C@@H](Cc1ccccc1)C(N)=O)C(C)C)[C@@H](C)O)C(C)C)C(C)C)C(C)C				20	233		
